Test results as given in ChEMBL document CHEMBL1671655, “Anidulafungin is fungicidal and exerts a variety of postantifungal effects against Candida albicans, C. glabrata, C. parapsilosis, and C. krusei isolates” (2009).
In brackets after ≈: the same amount, converted by molar mass. Activity calls are given as the source filed them. No cut-off for these calls is given here. Starred links: 1 amine or outer side, 2 acyl side, 3 side chain; linkers in the order of their positions; H or OH if unused. Positions of bridges follow the written chain, without caps; N, C: chain ends. Non-standard residues stand in square brackets, D forms with d. Residues, ends and D or L forms follow the SMILES beside them. *: point of attachment. pTerphenylCO(4''-OnC5H11) = CCCCCOc1ccc(-c2ccc(-c3ccc(C(=O)*)cc3)cc2)cc1; Orn(4R-OH,5R-OH) = O=C([C@H](C[C@@H](O)[C@@H](O)N[*:3])N[*:1])[*:2]; hTyr(3S-OH,4S-OH) = N[C@H](C(=O)O)[C@H](O)[C@@H](O)c1ccc(O)cc1; Pro(3S-OH,4S-Me) = C[C@H]1CN[C@H](C(=O)O)[C@H]1O; Hyp = O=C(O)[C@@H]1C[C@@H](O)CN1

Tests used:
Candida albicans [1] = assay: Fungicidal activity against Candida albicans isolate 2 assessed as log reduction in bacterial count at MIC after 48 hrs by time-kill analysis; assay type: functional; conditions: isolate 2, 48 h
Summary of the method: (§1)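 Isolates subcultured twice on SDA, suspended to 0.5 McFarland, giving ~1 x 10^5 to 5 x 10^5 CFU/ml in MOPS-buffered RPMI 1640 (pH 7.0) with or without drug at multiples of MIC (MIC by CLSI M27-A3). Tubes shaken at 35°C with continuous drug. Sampled at 0–48 h, diluted 10-fold and plated on SDA; CFU counted after 48 h at 35°C. Run twice per isolate; means.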

Candida parapsilosis [2] = assay: Fungicidal activity against Candida parapsilosis isolate S assessed as log reduction in bacterial count at 4 times MIC after 48 hrs by time-kill analysis; assay type: functional; conditions: Lodderomyces parapsilosis
Summary of the method: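 Isolates subcultured twice on SDA, then suspended to 0.5 McFarland and diluted into RPMI 1640 (MOPS, pH 7.0) with or without anidulafungin, giving about 1 x 10^5 to 5 x 10^5 CFU/ml. Tubes were shaken at 35°C. Samples were taken at 0, 2, 4, 8, 12, 24 and 48 h, serially diluted 10-fold, plated on SDA, and CFU counted after 48 h at 35°C. Each isolate was run twice; mean values.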

Nakaseomyces glabratus [3] = assay: Fungicidal activity against Candida glabrata isolate 3 assessed as log reduction in bacterial count at 16 times MIC after 48 hrs by time-kill analysis; assay type: functional; conditions: isolate 3, 48 h; summary of the method: as §1
Pichia kudriavzevii [4] = assay: Fungicidal activity against Candida krusei isolate 1 assessed as log reduction in bacterial count at 16 times MIC after 48 hrs by time-kill analysis; assay type: functional; conditions: isolate 1, 48 h; summary of the method: as §1
Pichia kudriavzevii [5] = assay: Fungicidal activity against Candida krusei isolate 1 assessed as log reduction in bacterial count at 4 times MIC after 48 hrs by time-kill analysis; assay type: functional; conditions: isolate 1, 48 h; summary of the method: as §1
Candida parapsilosis [6] = assay: Fungicidal activity against Candida parapsilosis isolate S assessed as log reduction in bacterial count at 16 times MIC after drug exposure for 1 hr followed by washout measured after 48 hrs in the absence of drug by PAFE study; assay type: functional; conditions: Lodderomyces parapsilosis
Summary of the method: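 Inoculum about 1 x 10^5 to 5 x 10^5 CFU/ml in RPMI 1640 (MOPS, pH 7.0) with drug, shaken at 35°C for 1 h. Cells were then washed and centrifuged at 1,400 x g for 10 min (3 cycles) and resuspended in warm drug-free RPMI. Samples plated on SDA at 0, 2, 4, 8, 12, 24 and 48 h; CFU counted after 48 h at 35°C. Run twice per isolate; means.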

Pichia kudriavzevii [7] = assay: Antifungal activity against Candida krusei isolate ATCC 6258 by CLSI M27-A3 broth microdilution method; assay type: functional
Summary of the method: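 CLSI M27-A3 broth microdilution in RPMI 1640 buffered to pH 7.0 with MOPS. Starting inoculum 0.5 x 10^3 to 2.5 x 10^3 cells/ml, incubated at 35°C. MIC read as the lowest concentration giving >50% growth reduction versus control. Each isolate tested on at least three occasions.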

Nakaseomyces glabratus [8] = assay: Antifungal activity against Candida glabrata isolate 1 assessed as time period for bacterial growth inhibition at 16 times MIC after 1 hr drug exposure; assay type: functional
Summary of the method: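 Inoculum of about 1 x 10^5 to 5 x 10^5 CFU/ml in MOPS-buffered RPMI (pH 7.0), shaken at 35°C and exposed to drug for 1 h. Cells then washed and centrifuged three times and resuspended in drug-free warm RPMI. Samples plated on SDA at 0, 2, 4, 8, 12, 24 and 48 h, with CFU counted after 48 h at 35°C. Run twice per isolate; values are means.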

Candida albicans [9] = assay: Increase in susceptibility to SDS in Candida albicans ATCC 90028 assessed as cell wall damage at MIC after 1 hr relative to control; assay type: functional, organism-based
Summary of the method: (§2)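 Cells recovered 8 h after a 1-h drug exposure were grown in YPD with 1% glucose to exponential phase and adjusted to OD599 0.1. Undiluted culture and 10-fold serial dilutions were spotted onto YPD plates containing SDS (0.01 to 0.04%), then incubated 72 h at 30°C. Growth compared with unexposed control cells; triplicate.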

Nakaseomyces glabratus [10] = assay: Increase in susceptibility to SDS in Candida glabrata isolate 3 assessed as cell wall damage at MIC after 1 hr relative to control; assay type: functional, organism-based; summary of the method: as §2
Candida albicans [11] = assay: Increase in susceptibility to SDS in Candida albicans ATCC 90028 assessed as cell wall damage at 16 times MIC after 1 hr relative to control; assay type: functional, organism-based; summary of the method: as §2
Nakaseomyces glabratus [12] = assay: Increase in susceptibility to SDS in Candida glabrata isolate 3 assessed as cell wall damage at 16 times MIC after 1 hr relative to control; assay type: functional, organism-based; summary of the method: as §2
Nakaseomyces glabratus [13] = assay: Increase in susceptibility to calcofluor white in Candida glabrata isolate 3 assessed as cell wall damage at MIC after 1 hr relative to control; assay type: functional, organism-based
Summary of the method: (§3)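 Cells recovered 8 h after a 1-h drug exposure were grown to exponential phase in YPD with 1% glucose and adjusted to OD599 0.1. Undiluted and 10-fold serially diluted cultures were spotted onto YPD plates containing calcofluor white, then incubated at 30°C for 72 h. Growth compared with no-drug control cells; triplicate.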

Candida albicans [14] = assay: Increase in susceptibility to calcofluor white in Candida albicans isolate 1 assessed as cell wall damage at 4 times MIC after 1 hr relative to control; assay type: functional, organism-based; summary of the method: as §3
Candida parapsilosis [15] = assay: Increase in susceptibility to calcofluor white in Candida parapsilosis isolate A assessed as cell wall damage at 4 times MIC after 1 hr relative to control; assay type: functional, organism-based
Summary of the method: (§4)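 Candida given a 1-h anidulafungin pulse in MOPS-buffered RPMI 1640 (pH 7.0) at 35°C, washed three times by centrifugation, and regrown drug-free. Cells collected 8 h later, grown in YPD with 1% glucose to exponential phase, and set to OD599 0.1. Undiluted culture and 10-fold dilutions (4 µl) spotted on YPD plates with calcofluor white, then 30°C for 72 h. Triplicate; compared with no-drug cells.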

Candida parapsilosis [16] = assay: Increase in susceptibility to calcofluor white in Candida parapsilosis isolate 1 assessed as cell wall damage at 16 times MIC after 1 hr relative to control; assay type: functional, organism-based; summary of the method: as §4
Nakaseomyces glabratus [17] = assay: Increase in susceptibility to calcofluor white in Candida glabrata isolate 3 assessed as cell wall damage at 16 times MIC after 1 hr relative to control; assay type: functional, organism-based; summary of the method: as §3
Candida albicans [18] = assay: Antifungal activity against Candida albicans isolate 1 assessed as cell wall damage at 4 times MIC by Transmission electron microscopy; assay type: functional, organism-based
Summary of the method: (§5)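 Cells recovered 8 h after a 1-h drug exposure were grown on SDA for 24 h at 35°C. Colonies fixed at 4°C in 0.1 M cacodylate (pH 7.2) with 2% glutaraldehyde and 2% paraformaldehyde, ethanol-dehydrated and embedded in Lowicryl K4M. Thin sections examined by transmission EM.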

Pichia kudriavzevii [19] = assay: Antifungal activity against Candida krusei isolate 1 assessed as cell wall damage at 4 times MIC by Transmission electron microscopy; assay type: functional, organism-based; summary of the method: as §5
Candida albicans [20] = assay: Inhibition of Candida albicans isolate 1 adherence to human buccal epithelial cells at 4 times MIC after 1 hr by adherence assay relative to control; assay type: functional, Epithelial cell
Summary of the method: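 Candida collected 8 h after a 1-h 4x MIC pulse and washout were grown on SDA for 24 h at 35°C. Buccal epithelial cells were pooled from three donors and washed in PBS. Cells (1 x 10^5/ml) were mixed 1:1 by volume with Candida (1 x 10^6/ml) and shaken 1 h at 37°C. Mixtures were filtered, washed, and Gram-stained, and Candida were counted per 100 epithelial cells. Run in duplicate on ≥2 occasions; Student's t test against unexposed controls.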

## CCCCCOc1ccc(-c2ccc(-c3ccc(C(=O)N[C@H]4C[C@@H](O)[C@@H](O)NC(=O)[C@@H]5[C@@H](O)[C@@H](C)CN5C(=O)[C@H]([C@@H](C)O)NC(=O)[C@H]([C@H](O)[C@@H](O)c5ccc(O)cc5)NC(=O)[C@@H]5C[C@@H](O)CN5C(=O)[C@H]([C@@H](C)O)NC4=O)cc3)cc2)cc1 [ANIDULAFUNGIN] ({pTerphenylCO(4''-OnC5H11)}-[Orn(4R-OH,5R-OH)]T[Hyp][hTyr(3S-OH,4S-OH)]T[Pro(3S-OH,4S-Me)]; lactam 1-C)
Candida albicans [1]
  log reduction: 0.89 log CFU/ml
Candida parapsilosis [2]
  log reduction: 2.77 log CFU/ml
Nakaseomyces glabratus [3]
  log reduction: 3.89 log CFU/ml
Pichia kudriavzevii [4]
  log reduction: 3 log CFU/ml
Pichia kudriavzevii [5]
  log reduction: 2.29 log CFU/ml
Candida parapsilosis [6]
  log reduction: 3.05
Pichia kudriavzevii [7]
  MIC: 0.06 µg/mL (≈ 0.0526 µM)
Nakaseomyces glabratus [8]
  Time: 8 h
Candida albicans [9]
  Activity: Active
Nakaseomyces glabratus [10]
  Activity: Active
Candida albicans [11]
  Activity: Active
Nakaseomyces glabratus [12]
  Activity: Active
Nakaseomyces glabratus [13]
  Activity: Active
Candida albicans [14]
  Activity: Active
Candida parapsilosis [15]
  Activity: Active
Candida parapsilosis [16]
  Activity: Active
Nakaseomyces glabratus [17]
  Activity: Active
Candida albicans [18]
  Activity: Active
Pichia kudriavzevii [19]
  Activity: Active
Candida albicans [20]
  inhibition (INH): 58%
